Data taken from ChEMBL document CHEMBL5058577, “EUbOPEN Chemogenomics Library 2 (Multiplex)” (2022).

System: U2OS
Assay: Multiplex assay against U2OS
Type: toxicity, cell-based
Conditions: human
In short: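 With compound added, live cells were imaged on a CQ1 microscope at 37°C and 5% CO2; staining with Hoechst33342, BioTracker Green Microtubule Cytoskeleton Dye, MitoTracker Red and Annexin V Alexa Fluor 680 had been done at seeding. The CellPathfinder machine-learning gating scheme split cells into Hoechst high-intensity objects or normal cells, normal cells into healthy, pyknosed or fragmented nuclei, and pyknosed cells into mitotic or apoptotic. The tubulin, mitochondrial-mass and membrane-permeability phenotypes are per cents of healthy-nucleus cells.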

[1] = 12 h, 1 µM, compound concentration 1 uM, replicate 1
[2] = 12 h, 1 µM, compound concentration 1 uM, replicate 2
[3] = 12 h, 10 µM, compound concentration 10 uM, replicate 1
[4] = 12 h, 10 µM, compound concentration 10 uM, replicate 2
[5] = 24 h, 1 µM, compound concentration 1 uM, replicate 1
[6] = 24 h, 1 µM, compound concentration 1 uM, replicate 2
[7] = 24 h, 10 µM, compound concentration 10 uM, replicate 1
[8] = 24 h, 10 µM, compound concentration 10 uM, replicate 2
[9] = 48 h, 1 µM, compound concentration 1 uM, replicate 1
[10] = 48 h, 1 µM, compound concentration 1 uM, replicate 2
[11] = 48 h, 10 µM, compound concentration 10 uM, replicate 1
[12] = 48 h, 10 µM, compound concentration 10 uM, replicate 2

Q: What does the source list for `COCCCN1CCC(NC(=O)c2cc(Cl)c(N)c3c2OCC3)CC1` [PRUCALOPRIDE]?
A: Population Apoptotic (%) [1]: 84%; Population Fragmented Nuclei (%) [1]: 30%; Population Healthy Nuclei (%) [1]: 63%; Population Hoechst High Intensity Objects (%) [1]: 1%; Population Membrane Permeable-Phenotype (%) [1]: 7%; Population Mitochondria Different-Phenotype (%) [1]: 3%; Population Mitotic Cells (%) [1]: 15%; Population Normal (%) [1]: 98%; Population Pyknosed Nuclei (%) [1]: 6%; Population Tubulin-Different-Phenotype (%) [1]: 4%; Total Cell Count [1]: 207; Population Apoptotic (%) [2]: 87%; Population Fragmented Nuclei (%) [2]: 21%; Population Healthy Nuclei (%) [2]: 71%; Population Hoechst High Intensity Objects (%) [2]: 0%; Population Membrane Permeable-Phenotype (%) [2]: 12%; Population Mitochondria Different-Phenotype (%) [2]: 7%; Population Mitotic Cells (%) [2]: 12%; Population Normal (%) [2]: 99%; Population Pyknosed Nuclei (%) [2]: 7%; Population Tubulin-Different-Phenotype (%) [2]: 8%; Total Cell Count [2]: 110; Population Apoptotic (%) [3]: 68%; Population Fragmented Nuclei (%) [3]: 22%; Population Healthy Nuclei (%) [3]: 63%; Population Hoechst High Intensity Objects (%) [3]: 3%; Population Membrane Permeable-Phenotype (%) [3]: 4%; Population Mitochondria Different-Phenotype (%) [3]: 0%; Population Mitotic Cells (%) [3]: 31%; Population Normal (%) [3]: 96%; Population Pyknosed Nuclei (%) [3]: 13%; Population Tubulin-Different-Phenotype (%) [3]: 2%; Total Cell Count [3]: 238; Population Apoptotic (%) [4]: 47%; Population Fragmented Nuclei (%) [4]: 13%; Population Healthy Nuclei (%) [4]: 73%; Population Hoechst High Intensity Objects (%) [4]: 2%; Population Membrane Permeable-Phenotype (%) [4]: 1%; Population Mitochondria Different-Phenotype (%) [4]: 1%; Population Mitotic Cells (%) [4]: 52%; Population Normal (%) [4]: 97%; Population Pyknosed Nuclei (%) [4]: 12%; Population Tubulin-Different-Phenotype (%) [4]: 1%; Total Cell Count [4]: 140; Population Apoptotic (%) [5]: 80%; Population Fragmented Nuclei (%) [5]: 26%; Population Healthy Nuclei (%) [5]: 65%; Population Hoechst High Intensity Objects (%) [5]: 2%; Population Membrane Permeable-Phenotype (%) [5]: 5%; Population Mitochondria Different-Phenotype (%) [5]: 3%; Population Mitotic Cells (%) [5]: 20%; Population Normal (%) [5]: 97%; Population Pyknosed Nuclei (%) [5]: 8%; Population Tubulin-Different-Phenotype (%) [5]: 5%; Total Cell Count [5]: 247; Population Fragmented Nuclei (%) [6]: 23%; Population Healthy Nuclei (%) [6]: 69%; Population Hoechst High Intensity Objects (%) [6]: 1%; Population Membrane Permeable-Phenotype (%) [6]: 8%; Population Mitochondria Different-Phenotype (%) [6]: 4%; Population Normal (%) [6]: 98%; Population Pyknosed Nuclei (%) [6]: 7%; Population Tubulin-Different-Phenotype (%) [6]: 7%; Total Cell Count [6]: 132; Population Apoptotic (%) [7]: 87%; Population Fragmented Nuclei (%) [7]: 23%; Population Healthy Nuclei (%) [7]: 64%; Population Hoechst High Intensity Objects (%) [7]: 4%; Population Membrane Permeable-Phenotype (%) [7]: 5%; Population Mitochondria Different-Phenotype (%) [7]: 2%; Population Mitotic Cells (%) [7]: 12%; Population Normal (%) [7]: 95%; Population Pyknosed Nuclei (%) [7]: 12%; Population Tubulin-Different-Phenotype (%) [7]: 4%; Total Cell Count [7]: 280; Population Apoptotic (%) [8]: 77%; Population Fragmented Nuclei (%) [8]: 12%; Population Healthy Nuclei (%) [8]: 76%; Population Hoechst High Intensity Objects (%) [8]: 1%; Population Membrane Permeable-Phenotype (%) [8]: 3%; Population Mitotic Cells (%) [8]: 22%; Population Normal (%) [8]: 98%; Population Pyknosed Nuclei (%) [8]: 11%; Population Tubulin-Different-Phenotype (%) [8]: 3%; Total Cell Count [8]: 161; Population Apoptotic (%) [9]: 85%; Population Fragmented Nuclei (%) [9]: 20%; Population Healthy Nuclei (%) [9]: 73%; Population Hoechst High Intensity Objects (%) [9]: 3%; Population Membrane Permeable-Phenotype (%) [9]: 3%; Population Mitochondria Different-Phenotype (%) [9]: 1%; Population Mitotic Cells (%) [9]: 14%; Population Normal (%) [9]: 96%; Population Pyknosed Nuclei (%) [9]: 6%; Population Tubulin-Different-Phenotype (%) [9]: 3%; Total Cell Count [9]: 352; Population Apoptotic (%) [10]: 86%; Population Healthy Nuclei (%) [10]: 67%; Population Hoechst High Intensity Objects (%) [10]: 2%; Population Membrane Permeable-Phenotype (%) [10]: 11%; Population Mitochondria Different-Phenotype (%) [10]: 6%; Population Mitotic Cells (%) [10]: 13%; Population Normal (%) [10]: 97%; Population Pyknosed Nuclei (%) [10]: 11%; Population Tubulin-Different-Phenotype (%) [10]: 9%; Total Cell Count [10]: 199; Population Apoptotic (%) [11]: 88%; Population Fragmented Nuclei (%) [11]: 17%; Population Healthy Nuclei (%) [11]: 69%; Population Hoechst High Intensity Objects (%) [11]: 1%; Population Membrane Permeable-Phenotype (%) [11]: 5%; Population Mitochondria Different-Phenotype (%) [11]: 2%; Population Mitotic Cells (%) [11]: 11%; Population Normal (%) [11]: 98%; Population Pyknosed Nuclei (%) [11]: 12%; Population Tubulin-Different-Phenotype (%) [11]: 2%; Total Cell Count [11]: 347; Population Apoptotic (%) [12]: 90%; Population Fragmented Nuclei (%) [12]: 11%; Population Healthy Nuclei (%) [12]: 79%; Population Membrane Permeable-Phenotype (%) [12]: 3%; Population Mitochondria Different-Phenotype (%) [12]: 3%; Population Mitotic Cells (%) [12]: 9%; Population Pyknosed Nuclei (%) [12]: 9%; Population Tubulin-Different-Phenotype (%) [12]: 1%; Total Cell Count [12]: 245
